Experimental data from paper PMC4872822 (Journal of medicinal chemistry, 2015).

Experiments:
h-15-LOX-1 = target: T1, h-15-LOX-1 (Homo sapiens, UniProt P16050); assay: Human 15-LOX-1 screening UV assay; type: biochemical; settings: for h-15-LOX-1 inhibition (result in words): SAR comparison, Figure 3, up to 50 μM
T1 sequence (P16050 1-662): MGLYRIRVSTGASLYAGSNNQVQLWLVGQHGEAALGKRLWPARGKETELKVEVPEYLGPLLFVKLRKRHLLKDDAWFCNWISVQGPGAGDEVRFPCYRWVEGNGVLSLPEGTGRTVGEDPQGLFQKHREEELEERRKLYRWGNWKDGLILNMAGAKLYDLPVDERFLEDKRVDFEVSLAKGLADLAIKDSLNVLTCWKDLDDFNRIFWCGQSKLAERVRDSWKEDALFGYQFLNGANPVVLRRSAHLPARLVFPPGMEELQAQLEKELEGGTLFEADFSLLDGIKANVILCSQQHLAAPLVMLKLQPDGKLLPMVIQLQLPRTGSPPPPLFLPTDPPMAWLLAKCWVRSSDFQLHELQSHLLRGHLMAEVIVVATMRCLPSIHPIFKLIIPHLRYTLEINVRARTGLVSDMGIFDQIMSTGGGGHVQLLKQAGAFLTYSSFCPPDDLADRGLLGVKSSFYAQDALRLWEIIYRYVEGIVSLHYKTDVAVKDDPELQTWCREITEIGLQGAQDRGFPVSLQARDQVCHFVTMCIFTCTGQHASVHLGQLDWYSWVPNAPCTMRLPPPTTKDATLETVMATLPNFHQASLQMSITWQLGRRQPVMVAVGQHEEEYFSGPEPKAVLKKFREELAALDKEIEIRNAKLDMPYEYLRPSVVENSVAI

[1] = tested on: interleukin expression in precision-cut lung slices (PCLS); assay: Gene expression by RT-qPCR in LPS/IFNγ-stimulated precision-cut lung slices; type: cell-based, mouse; settings: 20 h with 10 μM linoleic acid, LPS/IFNγ last 4 h
[2] = tested on: interleukin expression in RAW 264.7 cells; assay: Gene expression by RT-qPCR in LPS/IFNγ-stimulated RAW 264.7 cells; type: cell-based, murine; settings: RAW 264.7, 20 h with 10 μM linoleic acid, LPS/IFNγ last 4 h
How it was run: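 Murine macrophages (passage 7–16) in DMEM-GlutaMAX with 10% heat-inactivated FBS, extra 2 mM GlutaMAX and penicillin/streptomycin at 37 °C, 5% CO2, seeded at 20,000 cells/cm2 one day before. Test compound 1–500 nM (final) with 10 μM linoleic acid for 20 h; 10 ng/ml LPS and IFNγ for the last 4 h. Cells were DPBS-washed and total RNA isolated for RT-qPCR. Results are fold change versus the LPS/IFNγ/linoleic acid control.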

[3] = tested on: precision-cut lung slices (PCLS); settings: LDH release, 1-500 nM with 10 μM linoleic acid for 20 h
interleukin-12 (IL-12) = settings: after stimulation with LPS; cited from earlier work

## CCOC(=O)c1c(C=O)c2ccc(Cl)cc2n1C [Compound 3, Ethyl 6-chloro-3-formyl-1-methyl-1H-indole-2-carboxylate]
h-15-LOX-1; read-out: inhibition of the enzyme activity at 50 μM
  inhibition at 50 µM: < 50%

## O=Cc1c(Cl)[nH]c2cc(Cl)ccc12 [Compound 4]
h-15-LOX-1
  h-15-LOX-1 inhibition (result in words): inactive

## O=Cc1c[nH]c2cc(Cl)ccc12 [Compound 5]
h-15-LOX-1
  h-15-LOX-1 inhibition (result in words): inactive

## O=Cc1c(C(=O)O)[nH]c2cc(Cl)ccc12 [Compound 7, 6-chloro-3-formyl-1H-indole-2-carboxylic acid]
h-15-LOX-1
  h-15-LOX-1 inhibition (result in words): inactive

## CC(C)(C)OC(=O)c1cc2ccc(Cl)cc2[nH]1 [Compound 8, tert-butyl 6-chloro-1H-indole-2-carboxylate]
h-15-LOX-1
  h-15-LOX-1 inhibition (result in words): inactive

## CCOC(=O)c1[nH]c2cc(Cl)ccc2c1C(=O)C[C@@H](C)CCCC(C)C [Compound 14d, (S)-ethyl 6-chloro-3-(3,7-dimethyloctanoyl)-1H-indole-2-carboxylate]
[1]
  IL-1β gene expression: small but significant downregulation
  IL-6 gene expression: small but significant downregulation
  IL-10 gene expression: upregulated
  IL-12 gene expression: remained unchanged
[2]
  IL-1β gene expression: did not change
  IL-6 gene expression: did not change
  IL-12 gene expression: did not change
[3]
  concentration not affecting PCLS viability: ≤ 0.5 µM

## c1ccc2c(c1)SCc1c-2[nH]c2ccccc12 [PD-146176]
interleukin-12 (IL-12)
  effect on interleukin-12 (IL-12): downregulation of interleukin-12 (IL-12)
